Experimental data as given in ChEMBL document CHEMBL1143593, “In vitro metabolism of phenoxypropoxybiguanide analogues in human liver microsomes to potent antimalarial dihydrotriazines” (J Med Chem, 2005).
Values after ≈ are worked out from the molar mass of the structure shown.

Experiments:
Plasmodium falciparum [1] = assay: In vitro antimalarial activity for DHFR mutant, chloroquine and pyrimethamine-resistant Plasmodium falciparum W2
Plasmodium falciparum [2] = assay: In vitro antimalarial activity for DHFR wild-type, chloroquine and pyrimethamine-sensitive Plasmodium falciparum D6; format: functional, organism-based
Summary of the method: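 [3H]-hypoxanthine incorporation assay in folate-free medium. Two-fold dilutions; range 5000 (or 2500) ng/mL to 5 pg/mL for parent biguanides, 5 ng/mL to 5 fg/mL for dihydrotriazine metabolites. DMSO ≤0.002%. 37 °C under 90% N2/5% CO2/5% O2; label added at 48 h, harvest at 72 h, scintillation counting. Triplicate on three occasions; IC50 by sigmoid nonlinear regression versus drug-free controls.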

[3] = Maximum velocity against human liver microsomes; (n=6); format: ADME, Microsome
Summary of the method: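 Pooled human liver microsomes, 1 mg/mL, in NADPH regenerating buffer (1.25 mM βNADP+, 3.3 mM glucose-6-phosphate, 3.3 mM MgCl2). Mix preincubated 5 min at 37 °C, then started with glucose-6-phosphate dehydrogenase (1 unit/mL final). Substrate at 25–500 µM, 90 min at 37 °C. Stopped with ice-cold acetonitrile containing internal standard. Dihydrotriazine metabolite quantified by LC-MS/MS against synthetic standard curves. Vmax from Michaelis–Menten nonlinear fit using only ≤200 µM data, n=6.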

`CC(C)NC(=N)NC(=N)NOCCCOc1cc(Cl)c(Cl)cc1Cl` gave an IC50 (Plasmodium falciparum [1]) of 3790 ng/mL (≈ 9540 nM), an IC50 (Plasmodium falciparum [2]) of 877 ng/mL (≈ 2210 nM) and a Vmax [3] of 11.6 nmol/min/mg.

Compound `CC1(C)N=C(N)N=C(N)N1OCCCOc1cc(Cl)c(Cl)cc1Cl` has an IC50 (Plasmodium falciparum [1]) of 0.016 ng/mL (≈ 0.0405 nM) and an IC50 (Plasmodium falciparum [2]) of 0.02 ng/mL (≈ 0.0507 nM).

Compound `CC1(C)N=C(N)N=C(N)N1OCCCOc1ccc(OC(F)(F)F)cc1Cl` has an IC50 (Plasmodium falciparum [1]) of 0.031 ng/mL (≈ 0.0756 nM) and an IC50 (Plasmodium falciparum [2]) of 0.01 ng/mL (≈ 0.0244 nM).

With `CC(C)NC(=N)NC(=N)NOCCCOc1ccc(OC(F)(F)F)cc1` the IC50 (Plasmodium falciparum [1]) was > 5000 ng/mL, the IC50 (Plasmodium falciparum [2]) was > 2500 ng/mL and the Vmax [3] was 13.5 nmol/min/mg.

For `N=C(NOCCCOc1ccc(OC(F)(F)F)cc1)NC(=N)NC1CC1`, the IC50 (Plasmodium falciparum [1]) was > 5000 ng/mL and the IC50 (Plasmodium falciparum [2]) was > 2500 ng/mL.

For `CC(C)/N=C(N)/N=C(/N)NOCCCOc1ccc(OCC(F)(F)F)cc1`, the IC50 (Plasmodium falciparum [1]) was > 5000 ng/mL, the IC50 (Plasmodium falciparum [2]) was > 2500 ng/mL and the Vmax [3] was 18.7 nmol/min/mg.

With `CC(C)/N=C(N)/N=C(/N)NOCCCOc1ccc(C(F)(F)F)cc1Cl` the IC50 (Plasmodium falciparum [1]) was > 5000 ng/mL, the IC50 (Plasmodium falciparum [2]) was 2230 ng/mL (≈ 5640 nM) and the Vmax [3] was 15.4 nmol/min/mg.

With `CC1(C)N=C(N)N=C(N)N1OCCCOc1ccc(Cl)c(Cl)c1` the IC50 (Plasmodium falciparum [1]) was 0.028 ng/mL (≈ 0.0777 nM) and the IC50 (Plasmodium falciparum [2]) was 0.009 ng/mL (≈ 0.025 nM).

Compound `CC1(C)N=C(N)N=C(N)N1OCCCOc1ccc(OC(F)(F)F)cc1` has an IC50 (Plasmodium falciparum [1]) of 0.052 ng/mL (≈ 0.139 nM) and an IC50 (Plasmodium falciparum [2]) of 0.01 ng/mL (≈ 0.0266 nM).

For `CC1(C)N=C(N)N=C(N)N1OCCCOc1ccc(C(F)(F)F)cc1`, the IC50 (Plasmodium falciparum [1]) was 0.063 ng/mL (≈ 0.175 nM) and the IC50 (Plasmodium falciparum [2]) was 0.01 ng/mL (≈ 0.0278 nM).

For `CC1(C)N=C(N)N=C(N)N1OCCCOc1ccc(OCC(F)(F)F)cc1Cl`, the IC50 (Plasmodium falciparum [1]) was 0.081 ng/mL (≈ 0.191 nM) and the IC50 (Plasmodium falciparum [2]) was 0.022 ng/mL (≈ 0.0519 nM).

In the case of `CC(C)/N=C(N)/N=C(/N)NOCCCOc1ccc(C(F)(F)F)cc1`, the IC50 (Plasmodium falciparum [1]) is reported as > 5000 ng/mL, the IC50 (Plasmodium falciparum [2]) is reported as > 2500 ng/mL and the Vmax [3] is reported as 10.8 nmol/min/mg.

With `CC(C)/N=C(N)/N=C(/N)NOCCCOc1ccccc1OC(F)(F)F` the IC50 (Plasmodium falciparum [1]) was > 5000 ng/mL, the IC50 (Plasmodium falciparum [2]) was > 2500 ng/mL and the Vmax [3] was 13.3 nmol/min/mg.

`CC1(C)N=C(N)N=C(N)N1OCCCOc1ccccc1OC(F)(F)F` showed an IC50 (Plasmodium falciparum [1]) of 0.053 ng/mL (≈ 0.141 nM) and an IC50 (Plasmodium falciparum [2]) of 0.022 ng/mL (≈ 0.0586 nM).

For `CC(C)NC(=N)NC(=N)NOCCCOc1ccc(Cl)c(Cl)c1`, the IC50 (Plasmodium falciparum [1]) was 2550 ng/mL (≈ 7040 nM), the IC50 (Plasmodium falciparum [2]) was 845 ng/mL (≈ 2330 nM) and the Vmax [3] was 27.7 nmol/min/mg.

In the case of `CC1(C)N=C(N)N=C(N)N1c1ccc(Cl)cc1` [CYCLOGUANIL], the IC50 (Plasmodium falciparum [1]) is reported as > 2.5 ng/mL and the IC50 (Plasmodium falciparum [2]) is reported as 0.328 ng/mL (≈ 1.3 nM).

For `[H]/N=C(\N/C(=N/[H])Nc1ccc(Cl)cc1)NC(C)C` [PROGUANIL], the IC50 (Plasmodium falciparum [1]) was > 5000 ng/mL, the IC50 (Plasmodium falciparum [2]) was > 5000 ng/mL and the Vmax [3] was 19.6 nmol/min/mg.

`CCc1nc(N)nc(N)c1-c1ccc(Cl)cc1` [PYRIMETHAMINE] showed an IC50 (Plasmodium falciparum [1]) of 130 ng/mL (≈ 523 nM) and an IC50 (Plasmodium falciparum [2]) of 1.2 ng/mL (≈ 4.82 nM).
